In ChEMBL document CHEMBL1153198, “Design, synthesis and prostate cancer cell-based studies of analogs of the Rho/MKL1 transcriptional pathway inhibitor, CCG-1423” (Bioorg Med Chem Lett, 2010):

Key:
PC-3 [1] = test: Cytotoxicity against human PC3 cells assessed as inhibition of mitochondrial metabolism at 100 uM by WST-1 assay; format: functional
PC-3 [2] = test: Cytotoxicity against human PC3 cells assessed as inhibition of mitochondrial metabolism at 10 uM by WST-1 assay; format: functional
[3] = biological target: Transforming protein RhoA/Rho-related GTP-binding protein RhoC (Homo sapiens, UniProt P61586+P08134); test: Inhibition of RhoA/C-mediated transcriptional response in human PC3 cells by serum response factor-luciferase reporter gene assay; format: cell-based; conditions: pc-3
PC-3 [4] = test: Antiinvasive activity in human PC3 cells at 10 uM by Matrigel cell invasion assay; format: functional
Outline: (§1)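 PC-3 cells (2 × 10^5) were seeded in low-serum DMEM (0.5% FBS) in the upper chamber of 24-well Matrigel inserts, with compound or DMSO. The lower well held the same 0.5% FBS medium, and cells were incubated 24 h at 37 °C in 5% CO2. Inserts were methanol-fixed, stained with 0.5% crystal violet, and non-invaded cells were wiped off. Stain was extracted in 20% acetic acid and read at 595 nm.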

PC-3 [5] = test: Antiinvasive activity in human PC3 cells at 100 uM by Matrigel cell invasion assay; format: functional; outline: as §1

O=C(CONC(=O)c1cccc(C(F)(F)F)c1)Nc1ccc(Cl)cc1
inhibition at 100 µM (PC-3 [1]): 58% | inhibition at 10 µM (PC-3 [2]): 0% | IC50 [3]: 27 µM

O=C(Nc1cc(C(F)(F)F)cc(C(F)(F)F)c1)C1CCN(C(=O)c2ccc(Cl)cc2)CC1
inhibition at 100 µM (PC-3 [1]): 88% | inhibition at 10 µM (PC-3 [2]): 10% | IC50 [3]: 10 µM

O=C(CC1CC(c2cc(C(F)(F)F)cc(C(F)(F)F)c2)=NO1)Nc1ccc(Cl)cc1 (centres undefined)
inhibition at 100 µM (PC-3 [1]): 38% | IC50 [3]: 4.2 µM

O=C(NCCc1cn(-c2ccc(Cl)cc2)nn1)c1cc(C(F)(F)F)cc(C(F)(F)F)c1
IC50 [3]: > 100 µM

O=C(CONC(=O)c1ccc(C(F)(F)F)cc1)Nc1ccc(Cl)cc1
inhibition at 100 µM (PC-3 [1]): 56% | inhibition at 10 µM (PC-3 [2]): 0% | IC50 [3]: 29 µM

O=C(CCNC(=O)c1cc(C(F)(F)F)cc(C(F)(F)F)c1)NCc1ccc(Cl)cc1
IC50 [3]: > 100 µM

O=C(NCCCNc1ccc(Cl)cc1)c1cc(C(F)(F)F)cc(C(F)(F)F)c1
IC50 [3]: 5.1 µM

O=C(CCCCNC(=O)c1cc(C(F)(F)F)cc(C(F)(F)F)c1)Nc1ccc(Cl)cc1
IC50 [3]: > 100 µM

O=C(Nc1ccc(Cl)cc1)C1CCN(C(=O)c2cc(C(F)(F)F)cc(C(F)(F)F)c2)CC1
IC50 [3]: 16 µM

O=C(CONC(=O)c1cc(C(F)(F)F)cc(C(F)(F)F)c1)Nc1cccc(Cl)c1
IC50 [3]: 5.9 µM

O=C(CONC(=O)c1cc(C(F)(F)F)cc(C(F)(F)F)c1)Nc1ccccc1
inhibition at 100 µM (PC-3 [1]): 37% | inhibition at 10 µM (PC-3 [2]): 0% | IC50 [3]: 36 µM

O=C(CONC(=O)c1ccccc1)Nc1ccc(Cl)cc1
IC50 [3]: > 100 µM

O=C(CONC(=O)c1ccc(Cl)cc1)Nc1cc(C(F)(F)F)cc(C(F)(F)F)c1
IC50 [3]: 8.6 µM

O=C(CC1CCCCN1C(=O)c1cc(C(F)(F)F)cc(C(F)(F)F)c1)Nc1ccc(Cl)cc1 (centres undefined)
inhibition at 100 µM (PC-3 [1]): 14% | IC50 [3]: 9.5 µM

O=C(Nc1ccccc1C(=O)Nc1ccc(Cl)cc1)c1cc(C(F)(F)F)cc(C(F)(F)F)c1
IC50 [3]: > 100 µM

CN(C(=O)CCNC(=O)c1cc(C(F)(F)F)cc(C(F)(F)F)c1)c1ccc(Cl)cc1
IC50 [3]: > 100 µM

O=C(CCNCc1cc(C(F)(F)F)cc(C(F)(F)F)c1)Nc1ccc(Cl)cc1
inhibition (INH) (PC-3 [4]): 47% | IC50 [3]: 8.1 µM

FC(F)(F)c1cc(CNCCCNc2ccc(Cl)cc2)cc(C(F)(F)F)c1
inhibition at 100 µM (PC-3 [5]): 86% | IC50 [3]: 9.1 µM

O=C(Nc1ccc(Cl)cc1)C1CCCN1C(=O)c1cc(C(F)(F)F)cc(C(F)(F)F)c1 (centres undefined)
inhibition at 100 µM (PC-3 [5]): 78% | IC50 [3]: 69 µM

O=C(Nc1ccc(Cl)cc1)c1cccc(NC(=O)c2cc(C(F)(F)F)cc(C(F)(F)F)c2)c1
IC50 [3]: 1.7 µM

O=C(N[C@@H]1CCC[C@@H]1C(=O)Nc1ccc(Cl)cc1)c1cc(C(F)(F)F)cc(C(F)(F)F)c1
IC50 [3]: > 100 µM

O=C(NCCCOc1ccc(Cl)cc1)c1cc(C(F)(F)F)cc(C(F)(F)F)c1
inhibition at 100 µM (PC-3 [5]): 26% | IC50 [3]: 8.9 µM

O=C(CONC(=O)c1cc(C(F)(F)F)cc(C(F)(F)F)c1)Nc1ccc(Cl)cc1
IC50 [3]: 4.7 µM

O=C(CNC(=O)c1cc(C(F)(F)F)cc(C(F)(F)F)c1)Nc1ccc(Cl)cc1
IC50 [3]: 33 µM

O=C(CCCNC(=O)c1cc(C(F)(F)F)cc(C(F)(F)F)c1)Nc1ccc(Cl)cc1
IC50 [3]: 21 µM

O=C(c1cc(C(F)(F)F)cc(C(F)(F)F)c1)N1CCC(=O)N(c2ccc(Cl)cc2)CC1
IC50 [3]: > 100 µM

O=C(Nc1ccc(Cl)cc1)c1ccc(NC(=O)c2cc(C(F)(F)F)cc(C(F)(F)F)c2)cc1
inhibition at 100 µM (PC-3 [5]): 0% | IC50 [3]: > 100 µM

O=C(NCCC(=O)N1CCc2cc(Cl)ccc21)c1cc(C(F)(F)F)cc(C(F)(F)F)c1
inhibition at 100 µM (PC-3 [5]): 0% | inhibition (INH) (PC-3 [4]): 0% | IC50 [3]: 13 µM

O=C(Nc1ccc(Cl)cc1)C1CCN(C(=O)c2cc(C(F)(F)F)cc(C(F)(F)F)c2)C1 (centres undefined)
inhibition at 100 µM (PC-3 [1]): 67% | IC50 [3]: 16.3 µM

O=C(CCc1cn(-c2cc(C(F)(F)F)cc(C(F)(F)F)c2)nn1)Nc1ccc(Cl)cc1
IC50 [3]: > 100 µM

O=C(c1cc(C(F)(F)F)cc(C(F)(F)F)c1)N1CCC(Nc2ccc(Cl)cc2)CC1
inhibition at 100 µM (PC-3 [1]): 0% | inhibition at 10 µM (PC-3 [2]): 19% | IC50 [3]: 10.8 µM

O=C(NCc1csc(-c2ccc(Cl)cc2)n1)c1cc(C(F)(F)F)cc(C(F)(F)F)c1
IC50 [3]: 4.1 µM

O=C(CCNC(=O)c1cc(C(F)(F)F)cc(C(F)(F)F)c1)Nc1ccc(Cl)cc1
inhibition at 100 µM (PC-3 [1]): 10% | IC50 [3]: 38 µM
